Experimental data published in ChEMBL document CHEMBL1155234, “Dialkylamino and nitrogen heterocyclic analogues of hexadecylphosphocholine and cetyltrimetylammonium bromide: effect of phosphate group and environment of the ammonium cation on their biological activity” (Eur J Med Chem, 2009).
Converted amounts (≈) assume the structure as drawn.

Tests used:
Jurkat = assay: Cytotoxicity against human Jurkat cells after 72 hrs by MTT assay; format: functional, cell-based
How it was run: (§1)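 MTT end-point assay. Cells were exposed to compound at 1×10^-4 to 1×10^-8 mol l⁻¹ final for 72 h. Seeding was 3×10^3 cells ml⁻¹ for A-549, MCF-7 and MDA-MB-231; 5×10^3 for HeLa; 1×10^4 for Jurkat and CCRF-CEM. Media were DMEM/10% FCS (A-549, MCF-7, MDA-MB-231) or RPMI-HEPES/10% FCS (others). Formazan was dissolved in SDS for 12 h and read at 540 nm against untreated control, in triplicate. IC50 was curve-fitted.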

CCRF-CEM = assay: Cytotoxicity against human CCRF-CEM cells after 72 hrs by MTT assay; format: functional, cell-based; how it was run: as §1
HeLa = assay: Cytotoxicity against human HeLa cells after 72 hrs by MTT assay; format: functional, cell-based; how it was run: as §1
MDA-MB-231 = assay: Cytotoxicity against human MDA-MB-231 cells after 72 hrs by MTT assay; format: functional, cell-based; conditions: MDA-MB-231, 72 h; how it was run: as §1
MCF7 = assay: Cytotoxicity against human MCF7 cells after 72 hrs by MTT assay; format: functional, cell-based; conditions: MCF7, 72 h; how it was run: as §1
A549 = assay: Cytotoxicity against human A549 cells after 72 hrs by MTT assay; format: functional, cell-based; conditions: A549, 72 h; how it was run: as §1
Candida albicans = assay: Antifungal activity against Candida albicans CCM 8186 assessed as inhibition of colony formation after 24 hrs; format: functional
How it was run: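 C. albicans came from 24-h Sabouraud agar cultures and was suspended at 5×10^5 cells ml⁻¹ in physiological solution pH 7.2, adjusted to A540 = 0.35. It was mixed with aqueous compound and double-concentrated Sabouraud medium and incubated 24 h at 37 °C. Each well was then subcultured on Sabouraud agar for 24 h at 37 °C. MFC was the lowest concentration giving no colonies.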

Acanthamoeba lugdunensis = assay: Trophocidal activity against Acanthamoeba lugdunensis assessed as viability for 14 days by trypan blue exclusion assay; format: functional
How it was run: (§2)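 Trophozoites were grown axenically in PYG medium and seeded at 2×10^5 cells ml⁻¹ (100 µl), then mixed with compound in PYG at 37 °C. APCs were tested at 25–800 µM (six levels) and QUATs at 7.25–100 µM (five levels). Viability was scored by trypan blue exclusion. Eradication was confirmed by transfer to fresh PYG with growth monitored for 14 days. MTC was the lowest concentration giving 100% eradication.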

[1] = Toxicity in human erythrocytes assessed as hemolysis after 1 hr; format: cell-based, Erythrocyte
How it was run: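 Citrated human blood erythrocytes were washed three times in Ca/Mg-free PBS (2000g, 10 min) and resuspended in glucose-containing phosphate buffer, pH 7.4. They were diluted 1:10 into compound-containing buffer to a final 6.7–6.8×10^7 cells ml⁻¹ and incubated 1 h at 37 °C with shaking. After centrifugation, supernatant absorbance at 542 nm was compared with fully lysed controls (CTAB).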

Acanthamoeba castellanii = assay: Trophocidal activity against Acanthamoeba castellanii 1BU assessed as viability for 14 days by trypan blue exclusion assay; format: functional; how it was run: as §2
Acanthamoeba polyphaga = assay: Trophocidal activity against Acanthamoeba polyphaga 5SU assessed as viability for 14 days by trypan blue exclusion assay; format: functional; how it was run: as §2
Acanthamoeba lenticulata = assay: Trophocidal activity against Acanthamoeba lenticulata 72/2 assessed as viability for 14 days by trypan blue exclusion assay; format: functional; how it was run: as §2

CCCCCCCCCCCCCCCCOP(=O)([O-])OCC[N+]1(C)CCCCCC1
IC50 (Jurkat): 18.2 µM | IC50 (CCRF-CEM): 9.8 µM | IC50 (HeLa): 53.1 µM | IC50 (MDA-MB-231): 49.8 µM | IC50 (MCF7): 51.5 µM | IC50 (A549): 55.1 µM | MFC (Candida albicans; CCM 8186, 24 h): 8 µM (≈ 3.69 µg/mL) | MTC (Acanthamoeba lugdunensis): 50 µM | EC50 at 1 hr [1]: 25 µM

CCCCCCCCCCCCCCCCOP(=O)([O-])OCC[N+]1(C)CCCCCCC1
IC50 (Jurkat): 38.6 µM | IC50 (CCRF-CEM): 43.8 µM | IC50 (HeLa): 55 µM | IC50 (MDA-MB-231): 45.6 µM | IC50 (MCF7): 53.3 µM | IC50 (A549): 55 µM | MFC (Candida albicans; CCM 8186, 24 h): 8 µM (≈ 3.81 µg/mL) | MTC (Acanthamoeba lugdunensis): 50 µM | EC50 at 1 hr [1]: 30 µM

CCCCCCCCCCCCCCCCOP(=O)([O-])OCC[N+]1(C)CCOCC1
IC50 (Jurkat): 7.7 µM | IC50 (CCRF-CEM): 8.25 µM | IC50 (HeLa): 21.7 µM | IC50 (MDA-MB-231): 11.4 µM | IC50 (MCF7): 22.4 µM | IC50 (A549): 42 µM | MFC (Candida albicans; CCM 8186, 24 h): 8 µM (≈ 3.6 µg/mL) | MTC (Acanthamoeba lugdunensis): 200 µM | EC50 at 1 hr [1]: 30 µM

CCCCCCCCCCCCCCCC[N+](C)(CCCC)CCCC.[Br-]
IC50 (Jurkat): 0.76 µM | IC50 (CCRF-CEM): 0.91 µM | IC50 (HeLa): 0.9 µM | IC50 (MDA-MB-231): 2.55 µM | IC50 (MCF7): 0.68 µM | IC50 (A549): 0.64 µM | MFC (Candida albicans; CCM 8186, 24 h): 9 µM | MTC (Acanthamoeba lugdunensis): 25 µM | EC50 at 1 hr [1]: 25 µM

CCCCCCCCCCCCCCCC[N+](C)(CCC)CCC.[Br-]
IC50 (Jurkat): 0.85 µM | IC50 (CCRF-CEM): 1.96 µM | IC50 (HeLa): 1.68 µM | IC50 (MDA-MB-231): 4.27 µM | IC50 (MCF7): 0.8 µM | IC50 (A549): 0.75 µM | MFC (Candida albicans; CCM 8186, 24 h): 19 µM | MTC (Acanthamoeba lugdunensis): 25 µM | EC50 at 1 hr [1]: 30 µM

Cetyltrimethylammonium bromide
MFC (Candida albicans): 21 µM | MTC (Acanthamoeba lugdunensis): 25 µM

CCCCCCCCCCCCCCCC[N+]1(C)CCCCCCC1.[Br-]
IC50 (Jurkat): 0.78 µM | IC50 (CCRF-CEM): 1 µM | IC50 (HeLa): 1.43 µM | IC50 (MDA-MB-231): 4.12 µM | IC50 (MCF7): 0.94 µM | IC50 (A549): 0.85 µM | MFC (Candida albicans; CCM 8186, 24 h): 9 µM | MTC (Acanthamoeba lugdunensis): 12.5 µM | EC50 at 1 hr [1]: 30 µM

CCCCCCCCCCCCCCCC[N+](C)(CC)CC.[Br-]
IC50 (Jurkat): 0.8 µM | IC50 (CCRF-CEM): 2.1 µM | IC50 (HeLa): 1.38 µM | IC50 (MDA-MB-231): 4.9 µM | IC50 (MCF7): 0.65 µM | IC50 (A549): 0.62 µM | MFC (Candida albicans; CCM 8186, 24 h): 10 µM | MTC (Acanthamoeba lugdunensis): 25 µM | EC50 at 1 hr [1]: 40 µM

CCCCCCCCCCCCCCCC[N+]1(C)CCCCC1.[Br-]
IC50 (Jurkat): 0.72 µM | IC50 (CCRF-CEM): 0.92 µM | IC50 (HeLa): 1.47 µM | IC50 (MDA-MB-231): 3.86 µM | IC50 (MCF7): 0.59 µM | IC50 (A549): 0.63 µM | MFC (Candida albicans; CCM 8186, 24 h): 10 µM | MTC (Acanthamoeba lugdunensis): 12.5 µM | EC50 at 1 hr [1]: 35 µM

CCCCCCCCCCCCCCCCOP(=O)([O-])OCC[N+]1(C)CCCCC1
IC50 (Jurkat): 14 µM | IC50 (CCRF-CEM): 11.2 µM | IC50 (HeLa): 57.2 µM | IC50 (MDA-MB-231): 51.7 µM | IC50 (MCF7): 54.8 µM | IC50 (A549): > 100 µM | MFC (Candida albicans; CCM 8186, 24 h): 8 µM (≈ 3.58 µg/mL) | MTC (Acanthamoeba lugdunensis): 200 µM | EC50 at 1 hr [1]: 25 µM

CCCCCCCCCCCCCCCC[N+]1(C)CCCC1.[Br-]
IC50 (Jurkat): 0.82 µM | IC50 (CCRF-CEM): 1.35 µM | IC50 (HeLa): 2.29 µM | IC50 (MDA-MB-231): 3.8 µM | IC50 (MCF7): 0.62 µM | IC50 (A549): 0.53 µM | MFC (Candida albicans; CCM 8186, 24 h): 10 µM | MTC (Acanthamoeba lugdunensis): 12.5 µM | EC50 at 1 hr [1]: 35 µM

CCCCCCCCCCCCCCCC[N+]1(C)CCCCCC1.[Br-]
IC50 (Jurkat): 0.8 µM | IC50 (CCRF-CEM): 1 µM | IC50 (HeLa): 1.82 µM | IC50 (MDA-MB-231): 2.84 µM | IC50 (MCF7): 0.72 µM | IC50 (A549): 0.67 µM | MFC (Candida albicans; CCM 8186, 24 h): 9 µM | MTC (Acanthamoeba lugdunensis): 12.5 µM | EC50 at 1 hr [1]: 35 µM

CCCCCCCCCCCCCCCCOP(=O)([O-])OCC[N+](C)(CCC)CCC
IC50 (Jurkat): 28.6 µM | IC50 (CCRF-CEM): 19.2 µM | IC50 (HeLa): 55 µM | IC50 (MDA-MB-231): 40.6 µM | IC50 (MCF7): 50.6 µM | IC50 (A549): 55 µM | MFC (Candida albicans; CCM 8186, 24 h): 16 µM (≈ 7.42 µg/mL) | MTC (Acanthamoeba lugdunensis): 400 µM | EC50 at 1 hr [1]: 30 µM

CCCCCCCCCCCCCCCC[N+]1(C)CCOCC1.[Br-]
IC50 (Jurkat): 3.57 µM | IC50 (CCRF-CEM): 4.16 µM | IC50 (HeLa): 5.61 µM | IC50 (MDA-MB-231): 5.75 µM | IC50 (MCF7): 0.89 µM | IC50 (A549): 0.87 µM | MFC (Candida albicans; CCM 8186, 24 h): 24 µM | MTC (Acanthamoeba lugdunensis): 50 µM | EC50 at 1 hr [1]: 45 µM

CCCCCCCCCCCCCCCCOP(=O)([O-])OCC[N+](C)(CC)CC
IC50 (Jurkat): 19.6 µM | IC50 (CCRF-CEM): 9 µM | IC50 (HeLa): 49.4 µM | IC50 (MDA-MB-231): 34.4 µM | IC50 (MCF7): 53.7 µM | IC50 (A549): 59.4 µM | MFC (Candida albicans; CCM 8186, 24 h): 4 µM (≈ 1.74 µg/mL) | MTC (Acanthamoeba lugdunensis): 200 µM | EC50 at 1 hr [1]: 30 µM

CCCCCCCCCCCCCCCCOP(=O)([O-])OCC[N+]1(C)CCCC1
IC50 (Jurkat): 10 µM | IC50 (CCRF-CEM): 9.3 µM | IC50 (HeLa): 46.2 µM | IC50 (MDA-MB-231): 37.9 µM | IC50 (MCF7): 39.3 µM | IC50 (A549): 53.2 µM | MFC (Candida albicans; CCM 8186, 24 h): 8 µM (≈ 3.47 µg/mL) | MTC (Acanthamoeba lugdunensis): 200 µM | EC50 at 1 hr [1]: 30 µM

CCCCCCCCCCCCCCCCOP(=O)([O-])OCC[N+](C)(C)C [MILTEFOSINE]
IC50 (Jurkat): 10 µM | IC50 (CCRF-CEM): 13.5 µM | IC50 (HeLa): 41.6 µM | IC50 (MDA-MB-231): 37.6 µM | IC50 (MCF7): 39.2 µM | IC50 (A549): 44.7 µM | MFC (Candida albicans; CCM 8186, 24 h): 4 µM (≈ 1.63 µg/mL) | MTC (Acanthamoeba lugdunensis): 400 µM | EC50 at 1 hr [1]: 30 µM | MTC (Acanthamoeba castellanii): 31.25 µM | MTC (Acanthamoeba polyphaga): 31.25 µM | MTC (Acanthamoeba lenticulata): 20 µM
